As a reminder, the ED50 is the midpoint of the dose-response relation. The low end stands for greater potency, the high end for weaker potency. For orientation: IC50 means the midpoint of a concentration-inhibition curve.

For the first experiment, the system named is Canis familiaris. The experiment in a line: Effect that produces a 50% increase in myocardial contractile force (CF) above control in anesthetized open-chest dogs at 8.75 mg/kg intravenous dose. The class given is functional. Conditions: Canis lupus familiaris, Myocardium. Summed up:
(§1)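 Anesthetized (pentobarbital 45 mg/kg i.p.), artificially respired mongrel dogs with right thoracotomy. Contractile force was read by a strain gauge on the right ventricle. Compound was given in 10% DMF in saline, or as the HCl salt in saline, by femoral vein infusion in 3–4 stepwise increasing doses, each over 5 min. ED50 (mg/kg iv) is the dose giving a 50% CF rise over control, taken from 3–4 point dose–response curves by graphic estimation (n = 1, 2 dogs) or linear regression (n ≥ 3).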
As to `Cc1nc(O)nc2cc(Cl)c(Cl)cc12`, the ED50 was greater than 8.75 mg/kg.

On to `CCc1nc(O)nc2cc(OC)c(OC)cc12`, for which the ED50 was found to be 3.4 mg/kg.

The subject of the next experiment is Canis familiaris. The experiment is described as follows: Effect on heart rate (HR) in anesthetized open-chest dogs at 0.875 mg/kg intravenous dose. The class given is functional, Canis lupus familiaris.
Details: not given
The method, boiled down:
(§2)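 Pentobarbital-anesthetized (45 mg/kg i.p.), ventilated mongrel dogs, open chest. MAP came from a femoral artery cannula, HR from a cardiotachometer triggered by the pressure pulse, and CF from a right-ventricle strain gauge. Compound in 10% DMF/saline or as the HCl salt in saline was infused iv in 3–4 stepwise rising doses, each over 5 min. Responses are % change from predrug control at the maximum dose given.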
`COc1ccc2[nH]c(=O)nc(C)c2c1OC` [BEMARINONE]: the Change came to 20%.

As for `Cc1nc(O)nc2ccc(N3CCOCC3)cc12`, the Change is given as 13%.

For the next experiment, the system named is Canis familiaris. The experiment in a line: Effect on arterial blood pressure (MAP) in anesthetized open-chest dogs at 8.75 mg/kg intravenous dose. The class given is functional, Canis lupus familiaris.
Details: not given
Summed up:
as §2
For `COc1ccc(OC)c2c(C)nc(O)nc12`, the Change is recorded as -6%.

In the case of `Cc1nc(O)nc2cc(Cl)c(Cl)cc12`, the Change is given as 1%.

`CCc1nc(O)nc2cc(OC)c(OC)cc12`: the Change is -28%.

The test system of the next experiment is Canis familiaris. The experiment in a line: Effect on myocardial contractile force (CF) in anesthetized open-chest dogs at 8.75 mg/kg intravenous dose. The class given is functional, Canis lupus familiaris, Myocardium.
Details: not given
The method, boiled down:
as §2
On to `COc1ccc(OC)c2c(C)nc(O)nc12`, for which the Change was 54%.

Regarding `Cc1nc(O)nc2cc(Cl)c(Cl)cc12`, the Change is 10%.

For the molecule `CCc1nc(O)nc2cc(OC)c(OC)cc12`, the Change was found to be 82%.

The subject of the next experiment is Canis familiaris. The experiment is described as follows: Effect on myocardial contractile force (CF) in anesthetized open-chest dogs at 0.875 mg/kg intravenous dose. The experiment is classed as functional, Canis lupus familiaris, Myocardium.
Details: not given
Summed up: as §2
On to `COc1ccc2[nH]c(=O)nc(C)c2c1OC` [BEMARINONE], for which the Change is recorded as 114%.

Take `Cc1nc(O)nc2ccc(N3CCOCC3)cc12`: the Change was 59%.

Another experiment relates to Canis familiaris. The experiment in a line: Effect on heart rate (HR) in anesthetized open-chest dogs at 8.75 mg/kg intravenous dose. The class given is functional, Canis lupus familiaris.
Details: not given
Summed up:
as §2
As to `COc1ccc(OC)c2c(C)nc(O)nc12`, the Change is reported as 13%.

For `Cc1nc(O)nc2cc(Cl)c(Cl)cc12`, the Change was found to be 2%.

As to `CCc1nc(O)nc2cc(OC)c(OC)cc12`, the Change was found to be 13%.

The next experiment addresses Phosphodiesterase 3 (Canis familiaris). The experiment in a line: Inhibition of canine cardiac fraction III cAMP phosphodiesterase (PDE 3) at 1.875 mg/kg intravenous dose.
Details: not given
As for `CCc1nc(O)nc2ccc(OC)c(OC)c12`, the IC50 came out at 18 µM.

`COc1cc2nc(O)nc(Cc3ccccc3)c2cc1OC` came in with an IC50 of 13 µM.

As for `Cc1nc(O)nc2ccc(N3CCN(C)CC3)cc12`, the IC50 is 300 µM.

The subject of another experiment is Canis familiaris. The experiment in a line: Effect on heart rate (HR) in anesthetized open-chest dogs at 1.875 mg/kg intravenous dose. The experiment is classed as functional, Canis lupus familiaris.
Details: not given
The method, boiled down:
as §2
As to `COc1cc2nc(O)nc(C)c2c(OC)c1OC`, the Change was 0%.

As to `CCc1nc(O)nc2ccc(OC)c(OC)c12`, the Change stood at 20%.

For `COc1cc2nc(O)nc(Cc3ccccc3)c2cc1OC`, the Change was found to be 3%.

Regarding `COc1ccc2nc(O)ncc2c1OC`, the Change was found to be 10%.

Turning to `COc1cc2c(C)nc(O)nc2c(OC)c1OC`, the Change came to 3%.

For `Cc1nc(O)nc2ccc3c(c12)OCO3`, the Change is on record as 13%.

For `Cc1nc(O)nc2ccc(N3CCN(C)CC3)cc12`, the Change is reported as 6%.

For the molecule `COc1ccc2c(c(C)nc(=O)n2C)c1OC`, the Change came out at 5%.

Regarding `Nc1cc(-c2ccncc2)c[nH]c1=O` [INAMRINONE], the Change is given as 12%.

In a further experiment the test system is Canis familiaris. The experiment in a line: Effect on arterial blood pressure (MAP) in anesthetized open-chest dogs at 0.875 mg/kg intravenous dose.
Details: not given
The class given is functional, Canis lupus familiaris. The method, boiled down:
as §2
Turning to `COc1ccc2[nH]c(=O)nc(C)c2c1OC` [BEMARINONE], the Change is on record as -16%.

Regarding `Cc1nc(O)nc2ccc(N3CCOCC3)cc12`, the Change is -10%.

The test system of the next experiment is Canis familiaris. The experiment in a line: 50% increase in myocardial contractile force (CF) above control in anesthetized open-chest dogs at 1.875 mg/kg intravenous dose. The experiment is classed as functional. Conditions: Canis lupus familiaris, Myocardium. Summed up: as §1
The molecule `COc1cc2nc(O)nc(C)c2c(OC)c1OC` showed an ED50 greater than 1.87 mg/kg.

The molecule `CCc1nc(O)nc2ccc(OC)c(OC)c12` displayed an ED50 of 0.51 mg/kg.

As to `COc1cc2nc(O)nc(Cc3ccccc3)c2cc1OC`, the ED50 was greater than 1.87 mg/kg.

Regarding `COc1ccc2nc(O)ncc2c1OC`, the ED50 stood at 1.64 mg/kg.

Molecule `COc1cc2c(C)nc(O)nc2c(OC)c1OC` displayed an ED50 greater than 1.87 mg/kg.

Turning to `Cc1nc(O)nc2ccc3c(c12)OCO3`, the ED50 turned out to be 0.69 mg/kg.

Molecule `Cc1nc(O)nc2ccc(N3CCN(C)CC3)cc12` had an ED50 greater than 1.87 mg/kg.

`COc1ccc2c(c(C)nc(=O)n2C)c1OC` showed an ED50 greater than 1.87 mg/kg.

`Nc1cc(-c2ccncc2)c[nH]c1=O` [INAMRINONE] had an ED50 of 0.38 mg/kg.

A further experiment addresses Phosphodiesterase 3 (Canis familiaris). The experiment is described as follows: Inhibitory activity against canine cardiac fraction III cyclic AMP phosphodiesterase (PDE III).
Details: not given
The molecule `COc1ccc(OC)c2c(C)nc(O)nc12` yielded an IC50 of 129 µM.

A further experiment deals with Canis familiaris. The experiment in a line: Effect on arterial blood pressure (MAP) in anesthetized open-chest dogs at 1.875 mg/kg intravenous dose. The class given is functional, Canis lupus familiaris.
Details: not given
Summed up: as §2
In the case of `COc1cc2nc(O)nc(C)c2c(OC)c1OC`, the Change is recorded as -9%.

Consider `CCc1nc(O)nc2ccc(OC)c(OC)c12`, for which the Change is reported as 9%.

Regarding `COc1cc2nc(O)nc(Cc3ccccc3)c2cc1OC`, the Change was 30%.

For the molecule `COc1ccc2nc(O)ncc2c1OC`, the Change is reported as -9%.

In the case of `COc1cc2c(C)nc(O)nc2c(OC)c1OC`, the Change is listed as -4%.

As to `Cc1nc(O)nc2ccc3c(c12)OCO3`, the Change was -14%.

For `Cc1nc(O)nc2ccc(N3CCN(C)CC3)cc12`, the Change came to 0%.

Turning to `COc1ccc2c(c(C)nc(=O)n2C)c1OC`, the Change stood at 6%.

As for `Nc1cc(-c2ccncc2)c[nH]c1=O` [INAMRINONE], the Change is given as -10%.

The subject of another experiment is Canis familiaris. The experiment is described as follows: 50% increase in myocardial contractile force (CF) above control in anesthetized open-chest dogs at 0.875 mg/kg intravenous dose. The class given is functional. Conditions: Canis lupus familiaris, Myocardium. Summed up: as §1
Regarding `COc1ccc2[nH]c(=O)nc(C)c2c1OC` [BEMARINONE], the ED50 was found to be 0.23 mg/kg.

`Cc1nc(O)nc2ccc(N3CCOCC3)cc12`: it took a dose of 0.7 mg/kg to reach the 50% effect level (ED50).

The next experiment has as its target Phosphodiesterase 3 (Canis familiaris). The experiment is described as follows: Inhibition of canine cardiac fraction III cAMP phosphodiesterase (PDE 3) at 0.875 mg/kg intravenous dose.
Details: not given
The molecule `COc1ccc2[nH]c(=O)nc(C)c2c1OC` [BEMARINONE] yielded an IC50 of 17 µM.

In the next experiment the test system is Canis familiaris. The experiment in a line: Effect on myocardial contractile force (CF) in anesthetized open-chest dogs at 1.875 mg/kg intravenous dose. The experiment is classed as functional, Canis lupus familiaris, Myocardium.
Details: not given
The method, boiled down:
as §2
For the molecule `COc1cc2nc(O)nc(C)c2c(OC)c1OC`, the Change was determined as 11%.

As to `CCc1nc(O)nc2ccc(OC)c(OC)c12`, the Change is listed as 112%.

With `COc1cc2nc(O)nc(Cc3ccccc3)c2cc1OC`, the Change is 33%.

Take `COc1ccc2nc(O)ncc2c1OC`: the Change is recorded as 101%.

Take `COc1cc2c(C)nc(O)nc2c(OC)c1OC`: the Change came to 10%.

For the molecule `Cc1nc(O)nc2ccc3c(c12)OCO3`, the Change amounted to 71%.

As for `Cc1nc(O)nc2ccc(N3CCN(C)CC3)cc12`, the Change came to 10%.

Regarding `COc1ccc2c(c(C)nc(=O)n2C)c1OC`, the Change was 31%.

Consider `Nc1cc(-c2ccncc2)c[nH]c1=O` [INAMRINONE], for which the Change came out at 134%.
